Experimental data reported in ChEMBL document CHEMBL4402517, “Rational modification of Mannich base-type derivatives as novel antichagasic compounds: Synthesis, in vitro and in vivo evaluation” (Bioorg Med Chem, 2019).
The source made the active and inactive calls. The calls are words filed in the database; no cut-off is given here.

What was measured:
Trypanosoma cruzi [1] = test: (§1) Antitrypanosomal activity against Trypanosoma cruzi MHOM/Pe/2011/Arequipa;DTU 5 bloodstream trypomastigote infected in BALB/c mouse assessed as parasite-free adipose tissue in acute phase at 20 mg/kg/day, po administered for 5 consecutive days starting from day 8 post infection followed by cyclophosphamide induced immunosuppression on day 80 post infection measured after day 100 post infection by PCR method relative to control; format: functional
Summary of the method: (§2)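 Female BALB/c mice (10–12 weeks, three per group) were infected i.p. with 5 × 10^5 Arequipa bloodstream trypomastigotes. Dosing was oral, 20 mg/kg/day for 5 days, as a suspension in 5% DMSO/0.5% HPMC. Cyclophosphamide 200 mg/kg i.p. was given at day 80 pi. At necropsy (day 100) tissues were tested by PCR on the splice leader region (primers TC/TC1, 300 bp). Scored as x/3 mice positive.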

Trypanosoma cruzi [2] = test: as §1, with “tissue in chronic phase at” for “tissue in acute phase at”, “from day 70 post infection” for “from day 8 post infection”; format: functional; summary of the method: as §2
Trypanosoma cruzi [3] = test: Antitrypanosomal activity against Trypanosoma cruzi TINF/CH/1956/Tulahuen;DTU 6 epimastigotes measured after 72 hrs by Neubauer hemocytometer; format: functional, organism-based; conditions: TINF/CH/1956/Tulahuen;DTU 6, 72 h
[4] = Selectivity index, ratio of IC50 for African green monkey Vero cells to IC50 for Trypanosoma cruzi IRHOD/CO/2008/SN3;DTU 1; format: toxicity; conditions: read-out: Selectivity Index
Summary of the method: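 SI = Vero IC50 / epimastigote IC50. Vero cells were grown in RPMI-1640 with 10% FBS, seeded at 0.8 × 10^4 cells/well, exposed to 10.0–200.0 µM for 72 h, then given MTT for 4 h. Epimastigotes were grown in MTL with 10% FBS at 28 °C, 5 × 10^5/mL, exposed to 6.3–50 µM for 48 h, then resazurin for 24 h (570/600 nm). IC50s came from nonlinear regression.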

Trypanosoma cruzi [5] = test: Antitrypanosomal activity against Trypanosoma cruzi MHOM/Pe/2011/Arequipa;DTU 5 amastigote forms measured after 72 hrs by Giemsa staining based assay; format: functional, organism-based; conditions: MHOM/Pe/2011/Arequipa;DTU 5, 72 h
Summary of the method: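 Vero cells (1 × 10^4/well, on coverslips) left to adhere 24 h at 37 °C, 5% CO2, then infected with trypomastigotes at MOI 10:1 for 24 h. Free parasites were removed by three PBS washes. Compounds at 3.1, 6.25, 12.5, 25 and 50 µM were incubated 72 h, and amastigotes were counted after Giemsa staining. Triplicates, two separate experiments; IC50 by nonlinear regression.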

[6] = Selectivity index, ratio of IC50 for African green monkey Vero cells to IC50 for Trypanosoma cruzi MHOM/Pe/2011/Arequipa; DTU 5 amastigote forms; format: toxicity; conditions: read-out: Selectivity Index
Summary of the method: (§3)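 Vero cells (1 × 10^4/well) were infected with trypomastigotes at MOI 10:1 for 24 h and washed with PBS. They were then exposed to 3.1–50 µM for 72 h at 37 °C in 5% CO2, and amastigotes were counted after Giemsa staining. Triplicates in two determinations; nonlinear regression.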

[7] = Selectivity index, ratio of IC50 for African green monkey Vero cells to IC50 for Trypanosoma cruzi IRHOD/CO/2008/SN3;DTU 1 trypomastigote forms; format: toxicity; conditions: read-out: Selectivity Index
Summary of the method: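 Bloodstream trypomastigotes were taken from BALB/c mice by cardiac puncture and diluted in RPMI with 10% FBS at 2 × 10^6/mL. They were incubated with 3.1–50.0 µM for 24 h at 37 °C in 5% CO2 and counted in a Neubauer chamber. Triplicate, at least three experiments; nonlinear regression.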

[8] = Selectivity index, ratio of IC50 for African green monkey Vero cells to IC50 for Trypanosoma cruzi TINF/CH/1956/Tulahuen;DTU 6 amastigote forms; format: toxicity; conditions: read-out: Selectivity Index; summary of the method: as §3
Trypanosoma cruzi [9] = test: Trypanocidal activity against Trypanosoma cruzi trypomastigote form infected in African green monkey Vero cells measured after 48 hrs by resazurin dye based assay; format: functional, organism-based
Trypanosoma cruzi [10] = test: as §1, with “bone marrow” for “adipose tissue”; format: functional; summary of the method: as §2
Trypanosoma cruzi [11] = test: as §1, with “as parasite-free bone marrow in chronic” for “as parasite-free adipose tissue in acute”, “marrow in chronic phase at” for “tissue in acute phase at”, “from day 70 post infection” for “from day 8 post infection”; format: functional; summary of the method: as §2
Trypanosoma cruzi [12] = test: as §1, with “as parasite-free brain in chronic” for “as parasite-free adipose tissue in acute”, “brain in chronic phase at” for “tissue in acute phase at”, “from day 70 post infection” for “from day 8 post infection”; format: functional; summary of the method: as §2
Trypanosoma cruzi [13] = test: as §1, with “as parasite-free heart in chronic” for “as parasite-free adipose tissue in acute”, “heart in chronic phase at” for “tissue in acute phase at”, “from day 70 post infection” for “from day 8 post infection”; format: functional; summary of the method: as §2
[14] = (§4) Toxicity in BALB/c mouse infected with Trypanosoma cruzi MHOM/Pe/2011/Arequipa;DTU 5 bloodstream trypomastigote assessed as decrease in serum urea level in acute phase at 20 mg/kg/day, po administered for 5 consecutive days starting from day 8 post infection and measured at day 14 post infection by biochemical analysis relative to control; format: organism-based; design: scale not given: the % may be the effect or the level left; conditions: in vivo
Summary of the method: (§5)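 Female BALB/c mice (10–12 weeks, 14–20 g; groups of three) were infected i.p. with 5 × 10^5 Arequipa bloodstream trypomastigotes. Dosing was oral at 20 mg/kg/day for 5 days, from day 8 pi (acute) or day 70 pi (chronic), as a 2 mg/ml suspension in 5% DMSO/0.5% HPMC; controls received vehicle. Cyclophosphamide 200 mg/kg i.p. was given at day 80 pi. Serum was collected 2 days post-treatment and at necropsy by cardiac puncture and compared with infected untreated controls.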

[15] = as §4, with “creatine kinase muscle to brain ratio” for “urea”; format: organism-based; design: scale not given: the % may be the effect or the level left; conditions: in vivo; summary of the method: as §5
[16] = as §4, with “creatine kinase muscle to brain ratio” for “urea”, “chronic” for “acute”, “70” for “8”, “76” for “14”, “infection” for “infection by biochemical analysis”; format: organism-based; design: scale not given: the % may be the effect or the level left; conditions: in vivo; summary of the method: as §5
[17] = Toxicity in BALB/c mouse infected with Trypanosoma cruzi MHOM/Pe/2011/Arequipa;DTU 5 bloodstream trypomastigote assessed as change in serum alanine aminotransferase level in chronic phase at 20 mg/kg/day, po administered for 5 consecutive days starting from day 70 post infection measured on day 100 post infection relative to control; format: organism-based; conditions: in vivo; summary of the method: as §5
Trypanosoma cruzi [18] = test: Antitrypanosomal activity against Trypanosoma cruzi MHOM/Pe/2011/Arequipa;DTU 5 bloodstream trypomastigotes infected in BALB/c mouse assessed as reduction in serum Ig-G level in acute phase at 20 mg/kg/day, po administered for 5 consecutive days starting from day 8 post infection and measured at day 79 post infection by ELISA; format: functional, organism-based
Summary of the method: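 Sera came from infected BALB/c mice (three per group) dosed orally at 20 mg/kg/day for 5 days. Sampling points: 2 days after treatment, the day before immunosuppression (acute only) and necropsy day. Anti-T. cruzi IgG was measured by indirect ELISA using parasite Fe-SOD as antigen, read as OD at 492 nm.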

Trypanosoma cruzi [19] = test: Antitrypanosomal activity against Trypanosoma cruzi MHOM/Pe/2011/Arequipa;DTU 5 epimastigote assessed as effect on acetate excretion at IC50 after 72 hrs by H NMR method relative to control; format: functional, organism-based
Summary of the method: (§6)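 Cells were spun at 800 × g for 10 min and culture supernatants analysed by 1H NMR. Catabolite peaks were expressed as % variation versus untreated parasites.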

Trypanosoma cruzi [20] = test: Antitrypanosomal activity against Trypanosoma cruzi MHOM/Pe/2011/Arequipa;DTU 5 epimastigote assessed as effect on ethanol excretion at IC50 after 72 hrs by H NMR method relative to control; format: functional, organism-based; summary of the method: as §6

SMILES	Activity (Trypanosoma cruzi [1]) [%]	Activity (Trypanosoma cruzi [2]) [%]	IC50 (Trypanosoma cruzi [3]) [µM]	selectivity ratio [4]	IC50 (Trypanosoma cruzi [5]) [µM]	selectivity ratio [6]	selectivity ratio [7]	selectivity ratio [8]	IC50 (Trypanosoma cruzi [9]) [µM]	Activity (Trypanosoma cruzi [10]) [%]	Activity (Trypanosoma cruzi [11]) [%]	Activity (Trypanosoma cruzi [12]) [%]	Activity (Trypanosoma cruzi [13]) [%]	Activity [14]	Activity [15]	Activity [16]	Activity [17] [%]	Activity (Trypanosoma cruzi [18])	Activity (Trypanosoma cruzi [19])	Activity (Trypanosoma cruzi [20])
O=C(CCN1CCN(c2ccc(C(F)(F)F)cc2)CC1)c1ccc(O)cc1	13	50	14.8	8.5	6.2	17.4	51	27.4	9.4	13	50	50	50	<= 10%	<= 30%	<= 30%	> 10	Active	Active	Active
O=C(Cn1ccnc1[N+](=O)[O-])NCc1ccccc1 [BENZNIDAZOLE]	25	38	25.3	> 13.1	3	> 67.2	> 6	> 51.7	4.1	25	38	38	38	<= 30%	<= 30%	<= 30%	> 10	Active	Active	Active
O=C(CCN1CCN(c2ccc(Cl)cc2)CC1)c1ccc(O)cc1	50	63	10.6	8.6	5.1	20.4	50.9	34.5	6.8	50	63	63	63	<= 10%	<= 30%	<= 30%	> 10	Active	Active	Active
